From ChEMBL document CHEMBL4270615, “Design, synthesis and biological evaluation of novel thiazolidinedione derivatives as irreversible allosteric IKK-β modulators” (Eur J Med Chem, 2018)
Calls of active or inactive are those of the source. No cut-off for these calls is given here.

Experiments:
[1] = molecular target: T1, Inhibitor of nuclear factor kappa-B kinase subunit beta (Homo sapiens) (UniProt O14920); assay: Inhibition of IKKbeta (unknown origin) at 10 uM using IkappaBalpha-derived 5FAMGRHDSGLDSMK-NH2 as substrate preincubated for 10 mins followed by substrate addition measured after 2 hrs by IMAP based TR-FRET assay relative to control
T1 sequence (whole entry): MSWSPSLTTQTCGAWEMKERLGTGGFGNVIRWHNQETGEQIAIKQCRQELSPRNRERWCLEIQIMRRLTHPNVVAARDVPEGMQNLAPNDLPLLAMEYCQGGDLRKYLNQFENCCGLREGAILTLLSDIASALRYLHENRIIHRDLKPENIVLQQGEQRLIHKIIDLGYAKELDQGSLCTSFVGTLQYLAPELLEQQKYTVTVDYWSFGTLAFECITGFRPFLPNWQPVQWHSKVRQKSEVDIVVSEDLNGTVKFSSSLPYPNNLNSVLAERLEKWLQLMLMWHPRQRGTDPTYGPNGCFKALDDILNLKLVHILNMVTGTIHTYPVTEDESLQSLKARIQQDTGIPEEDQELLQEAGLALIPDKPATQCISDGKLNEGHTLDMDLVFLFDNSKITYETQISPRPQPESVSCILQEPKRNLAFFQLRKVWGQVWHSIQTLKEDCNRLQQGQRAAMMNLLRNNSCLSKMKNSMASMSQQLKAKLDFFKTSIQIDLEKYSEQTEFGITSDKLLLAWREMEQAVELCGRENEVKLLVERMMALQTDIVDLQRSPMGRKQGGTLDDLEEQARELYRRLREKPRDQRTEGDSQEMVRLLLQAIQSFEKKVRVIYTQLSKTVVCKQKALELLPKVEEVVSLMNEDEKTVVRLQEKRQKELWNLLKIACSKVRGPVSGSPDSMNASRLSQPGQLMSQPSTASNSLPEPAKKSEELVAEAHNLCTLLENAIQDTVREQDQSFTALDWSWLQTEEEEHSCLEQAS
In short: (§1)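 Recombinant IKK2 at 0.5 µg/mL in 10 mM Tris-HCl pH 7.2, 10 mM MgCl2, 0.05% NaN3, 1 mM DTT, 0.01% Tween-20. Compound preincubated with enzyme for 10 min, then 1 μM 5-FAM IκBα peptide and 3 μM ATP added; reaction at room temperature for 2 h. IMAP binding reagent (1:600) plus terbium donor (1:400) added 15 h before the TR-FRET read. Percent inhibition measured at 10 µM.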

[2] = molecular target: T2, Inhibitor of nuclear factor kappa-B kinase subunit beta (Homo sapiens, UniProt O14920); assay: Inhibition of IKKbeta (unknown origin) using IkappaBalpha-derived 5FAMGRHDSGLDSMK-NH2 as substrate preincubated for 10 mins followed by substrate addition measured after 2 hrs by IMAP based TR-FRET assay; in short: as §1
T2 sequence (O14920 whole entry): T1 sequence (whole entry)

hERG (KCNH2) = hERG (KCNH2) (Homo sapiens, UniProt Q12809); assay: Inhibition of human ERG expressed in CHOK1 cells assessed as reduction in tail current at 100 uM and -80 holding potential after 100 to 200 secs by whole cell automated patch-clamp electrophysiology assay relative to control; assay type: ADME, cell-based; conditions: CHO-K1 cells expressing human ERG
In short: (§2)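 CHO-K1 Tet-On hERG cells, with expression induced by doxycycline 5 μg/ml, recorded 20–32 h after induction. Whole-cell automated patch clamp used intracellular solution of 50 KCl, 60 KF, 10 NaCl, 2 MgCl2, 20 EGTA, 10 HEPES pH 7.2 (mM) and extracellular solution of 140 NaCl, 4 KCl, 2 CaCl2, 1 MgCl2, 5 glucose, 10 HEPES pH 7.4. Compound perfused for 100–200 s until tail-current block reached equilibrium. Percent inhibition taken at 100 μM.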

[3] = molecular target: Voltage-gated inwardly rectifying potassium channel KCNH2 (Homo sapiens, UniProt Q12809); assay: Inhibition of human ERG expressed in CHOK1 cells assessed as reduction in tail current at -80 holding potential after 100 to 200 secs by whole cell automated patch-clamp electrophysiology assay; assay type: ADME, cell-based; in short: as §2
[4] = tested on: hERG (KCNH2) versus IKKbeta; assay: Safety index, ratio of compound IC50 for human ERG expressed in CHOK1 cells to IC50 for IKKbeta (unknown origin); assay type: toxicity, cell-based; conditions: CHO-K1 cells expressing human ERG, read-out: Ratio IC50
In short: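 Safety index calculated as hERG IC50 divided by IKK-β IC50.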

[5] = molecular target: T2, Inhibitor of nuclear factor kappa-B kinase subunit beta; assay: Inhibition of human IKKbeta using IKKtide as substrate after 20 mins by [gamma-33P]-ATP based radiometric assay
[6] = Cytotoxicity against LPS-treated mouse RAW264.7 cells assessed as decrease in cell viability after 24 hrs by MTT assay; assay type: cell-based; conditions: LPS-treated RAW264.7 cells
In short: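 RAW 264.7 cells seeded at 1×10^5 cells/mL, grown overnight, then exposed to samples for 24 h, with or without 1 μg/ml LPS. MTT added from a 5 mg/mL PBS stock for 4 h at 37 °C. Formazan dissolved in DMSO and absorbance read at 540 nm. IC80 is the concentration lowering viability to 80% in the presence of LPS.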

[7] = molecular target: T1, Inhibitor of nuclear factor kappa-B kinase subunit beta (Homo sapiens); assay: Irreversible inhibition of IKKbeta (unknown origin) at 0.001 to 30 uM using IkappaBalpha-derived 5FAMGRHDSGLDSMK-NH2 as substrate measured up to 60 mins
In short: (§3)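 Same IKK2 IMAP TR-FRET system (0.5 µg/mL enzyme, 1 μM peptide, 3 μM ATP, room temperature). Ten concentrations, 0.001–30 μM, with reactions run for 0, 20, 40 or 60 min instead of 2 h. Dose–response curves fitted at each time point. Kobs obtained from ln(% activity remaining) against time, then regressed nonlinearly against concentration.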

[8] = molecular target: T2, Inhibitor of nuclear factor kappa-B kinase subunit beta; assay: Irreversible inhibition of IKKbeta (unknown origin) using IkappaBalpha-derived 5FAMGRHDSGLDSMK-NH2 as substrate measured immediately; in short: as §3
[9] = molecular target: T2, Inhibitor of nuclear factor kappa-B kinase subunit beta; assay: Irreversible inhibition of IKKbeta (unknown origin) using IkappaBalpha-derived 5FAMGRHDSGLDSMK-NH2 as substrate measured after 20 mins; in short: as §3
[10] = molecular target: T2, Inhibitor of nuclear factor kappa-B kinase subunit beta; assay: Irreversible inhibition of IKKbeta (unknown origin) using IkappaBalpha-derived 5FAMGRHDSGLDSMK-NH2 as substrate measured after 40 mins; in short: as §3
[11] = molecular target: T2, Inhibitor of nuclear factor kappa-B kinase subunit beta; assay: Irreversible inhibition of IKKbeta (unknown origin) using IkappaBalpha-derived 5FAMGRHDSGLDSMK-NH2 as substrate measured after 60 mins; in short: as §3
RAW264.7 [12] = assay: Antiinflammatory activity against mouse RAW264.7 cells assessed as inhibition of LPS-induced TNFalpha production incubated for 1 hr followed by LPS addition measured after 24 hrs by ELISA; assay type: functional, cell-based
In short: (§4)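 RAW 264.7 macrophages (DMEM, 10% FBS, penicillin/streptomycin, 37 °C, 5% CO2) plated at 2×10^5 cells/mL and left overnight. Compounds at 1.5, 3 and 6 μM, or NS-398 as positive control, given for 1 h, then LPS (10 ng/mL) for 24 h. PGE2 and TNF-α in diluted culture medium quantified by ELISA. IC50 is the concentration halving the produced mediator.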

RAW264.7 [13] = assay: Antiinflammatory activity against mouse RAW264.7 cells assessed as inhibition of LPS-induced PGE2 production incubated for 1 hr followed by LPS addition measured after 24 hrs by ELISA; assay type: functional, cell-based; in short: as §4

Voltage-gated inwardly rectifying potassium channel KCNH2, sequence (Q12809 whole entry): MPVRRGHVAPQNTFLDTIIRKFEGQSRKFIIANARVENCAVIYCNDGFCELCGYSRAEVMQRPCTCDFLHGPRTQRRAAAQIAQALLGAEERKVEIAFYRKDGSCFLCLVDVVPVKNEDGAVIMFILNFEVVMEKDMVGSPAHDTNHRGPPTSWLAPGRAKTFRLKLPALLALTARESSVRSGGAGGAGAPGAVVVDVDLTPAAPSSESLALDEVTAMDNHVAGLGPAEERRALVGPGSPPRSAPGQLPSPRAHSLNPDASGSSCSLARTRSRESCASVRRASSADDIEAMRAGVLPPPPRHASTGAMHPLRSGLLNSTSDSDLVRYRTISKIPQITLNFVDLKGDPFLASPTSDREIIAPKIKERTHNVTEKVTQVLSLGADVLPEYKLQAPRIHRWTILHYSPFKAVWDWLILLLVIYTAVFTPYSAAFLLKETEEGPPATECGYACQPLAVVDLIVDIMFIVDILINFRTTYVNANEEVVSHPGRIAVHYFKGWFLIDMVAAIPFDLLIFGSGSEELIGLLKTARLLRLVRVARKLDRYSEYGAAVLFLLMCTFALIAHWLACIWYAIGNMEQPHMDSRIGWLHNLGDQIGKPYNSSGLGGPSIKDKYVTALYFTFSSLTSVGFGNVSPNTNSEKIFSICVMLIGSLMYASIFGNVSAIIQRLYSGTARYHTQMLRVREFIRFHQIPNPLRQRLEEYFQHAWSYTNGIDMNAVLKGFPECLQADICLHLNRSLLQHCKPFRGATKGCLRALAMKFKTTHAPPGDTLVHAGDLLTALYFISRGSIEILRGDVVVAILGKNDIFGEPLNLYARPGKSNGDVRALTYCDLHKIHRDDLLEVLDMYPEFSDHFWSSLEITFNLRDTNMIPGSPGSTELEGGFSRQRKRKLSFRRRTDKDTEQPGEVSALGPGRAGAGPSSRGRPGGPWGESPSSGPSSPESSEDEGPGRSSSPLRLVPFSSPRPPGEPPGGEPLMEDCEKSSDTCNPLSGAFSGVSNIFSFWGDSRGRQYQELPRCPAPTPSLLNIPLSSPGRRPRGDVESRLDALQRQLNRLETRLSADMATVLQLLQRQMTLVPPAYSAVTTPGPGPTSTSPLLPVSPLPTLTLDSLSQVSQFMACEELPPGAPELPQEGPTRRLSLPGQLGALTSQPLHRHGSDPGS
hERG (KCNH2), sequence (Q12809 whole entry, the tested form may be a part): as the sequence (Q12809 whole entry) above

Compound: COCCCN1CCN(CCCCOc2ccc(N3C(=O)S/C(=C\c4ccc(Oc5ccc([N+](=O)[O-])cc5)cc4)C3=O)cc2)CC1
- inhibition [1]: 9.4%

Compound: CS(=O)(=O)N1CCN(CCCCOc2ccc(N3C(=O)S/C(=C\c4ccc(Oc5ccc(Br)cc5)cc4)C3=O)cc2)CC1
- inhibition [1]: 3.3%

Compound: COCCN1CCN(CCCCOc2ccc(N3C(=O)S/C(=C\c4ccc(Oc5ccc(Cl)cc5)cc4)C3=O)cc2)CC1
- inhibition [1]: 1.7%

Compound: CS(=O)(=O)N1CCN(CCCCOc2ccc(N3C(=O)S/C(=C\c4ccc(Oc5ccc(Cl)cc5)cc4)C3=O)cc2)CC1
- inhibition [1]: 0.8%

Compound: O=C(C1CC1)N1CCN(CCCCOc2ccc(N3C(=O)S/C(=C\c4ccc(Oc5ccc(Cl)cc5)cc4)C3=O)cc2)CC1
- inhibition [1]: 17%

Compound: COCCCN1CCN(CCCCOc2ccc(N3C(=O)S/C(=C\c4ccc(Oc5ccc(F)cc5)cc4)C3=O)cc2)CC1
- inhibition [1]: 0.7%

Compound: CS(=O)(=O)N1CCN(CCCCOc2ccc(N3C(=O)S/C(=C\c4ccc(Oc5ccc([N+](=O)[O-])cc5)cc4)C3=O)cc2)CC1
- inhibition [1]: 0%

Compound: CS(=O)(=O)N1CCN(CCCCOc2ccc(N3C(=O)S/C(=C\c4ccc(Oc5ccc(F)cc5)cc4)C3=O)cc2)CC1
- inhibition [1]: 2.7%

Compound: O=C1S/C(=C\c2ccc(Oc3ccc(Br)cc3)cc2)C(=O)N1c1ccc(OCCCCN2CCN(CC3CC3)CC2)cc1
- inhibition [1]: 60.8%
- IC50 [2]: 7900 nM
- inhibition at 100 µM (hERG (KCNH2)): 66.5%
- IC50 [3]: 27.5 µM
- selectivity ratio [4]: 3.5

Compound: Nc1nc(N)nc(-c2ccc(Oc3ccccc3N)cc2)n1
- IC50 [5]: 7.8 µM

Compound: O=C(C1CC1)N1CCN(CCCCOc2ccc(N3C(=O)S/C(=C\c4ccc(Oc5ccc([N+](=O)[O-])cc5)cc4)C3=O)cc2)CC1
- inhibition [1]: 21.7%

Compound: O=C1S/C(=C\c2ccc(N3CCOCC3)c(Cl)c2)C(=O)N1c1ccc(OCCCN2CCN(CC3CC3)CC2)cc1
- IC80 at 24 h [6]: 2670 nM
- inhibition [1]: 90.7%
- IC50 [2]: 700 nM
- inhibition [7]: Active
- IC50 [8]: 372 nM
- IC50 [9]: 288 nM
- IC50 [10]: 251 nM
- IC50 [11]: 252 nM
- IC50 (RAW264.7 [12]): > 6 µM

Compound: O=C1S/C(=C\c2ccc(Oc3ccc(F)cc3)cc2)C(=O)N1c1ccc(OCCCN2CCN(CC3CC3)CC2)cc1
- inhibition [1]: 88.8%
- IC50 [2]: 1400 nM

Compound: O=C1S/C(=C\c2ccc(N3CCOCC3)c(Cl)c2)C(=O)N1c1ccc(OCCCCCN2CCN(CC3CC3)CC2)cc1
- IC80 at 24 h [6]: < 1500 nM
- inhibition [1]: 92.1%
- IC50 [2]: 900 nM
- Activity (RAW264.7 [13]): Dose-dependent effect
- IC50 (RAW264.7 [13]): > 6 µM

Compound: O=C1S/C(=C\c2ccc(Oc3ccc(Cl)cc3)cc2)C(=O)N1c1ccc(OCCCCN2CCN(CC3CC3)CC2)cc1
- inhibition [1]: 37.5%

Compound: COCCN1CCN(CCCCOc2ccc(N3C(=O)S/C(=C\c4ccc(Oc5ccc(F)cc5)cc4)C3=O)cc2)CC1
- inhibition [1]: 1.6%

Compound: O=C(C1CC1)N1CCN(CCCCOc2ccc(N3C(=O)S/C(=C\c4ccc(Oc5ccc(Br)cc5)cc4)C3=O)cc2)CC1
- inhibition [1]: 52.4%
- IC50 [2]: 8600 nM
- inhibition at 100 µM (hERG (KCNH2)): 17.1%

Compound: COCCN1CCN(CCCCOc2ccc(N3C(=O)S/C(=C\c4ccc(Oc5ccc(Br)cc5)cc4)C3=O)cc2)CC1
- inhibition [1]: 0%

Compound: COCCCN1CCN(CCCCOc2ccc(N3C(=O)S/C(=C\c4ccc(Oc5ccc(Br)cc5)cc4)C3=O)cc2)CC1
- inhibition [1]: 0%

Compound: O=C1N/C(=N\c2ccc(O)cc2)S/C1=C\c1cc2ccccc2[nH]1
- IC50 [5]: 97.4 µM

Compound: O=C1S/C(=C\c2ccc(Oc3ccc(F)cc3)cc2)C(=O)N1c1ccc(OCCCCCN2CCN(CC3CC3)CC2)cc1
- IC80 at 24 h [6]: > 6000 nM
- inhibition [1]: 92.8%
- IC50 [2]: 400 nM
- inhibition [7]: Active
- IC50 [8]: 1100 nM
- IC50 [9]: 340 nM
- IC50 [10]: 299 nM
- IC50 [11]: 240 nM
- Activity (RAW264.7 [13]): Dose-dependent effect
- IC50 (RAW264.7 [13]): > 6 µM
- IC50 (RAW264.7 [12]): 1.67 µM

Compound: O=C1S/C(=C\c2ccc(Oc3ccc(F)cc3)cc2)C(=O)N1c1ccc(OCCCCN2CCN(CC3CC3)CC2)cc1
- inhibition [1]: 85.7%
- IC50 [2]: 1700 nM
- inhibition at 100 µM (hERG (KCNH2)): 99.5%
- IC50 [3]: 3.4 µM
- selectivity ratio [4]: 2

Compound: COCCCN1CCN(CCCCOc2ccc(N3C(=O)S/C(=C\c4ccc(Oc5ccc(Cl)cc5)cc4)C3=O)cc2)CC1
- inhibition [1]: 1.6%

Compound: COCCN1CCN(CCCCOc2ccc(N3C(=O)S/C(=C\c4ccc(Oc5ccc([N+](=O)[O-])cc5)cc4)C3=O)cc2)CC1
- inhibition [1]: 9.3%

Compound: O=C1S/C(=C\c2ccc(Oc3ccc([N+](=O)[O-])cc3)cc2)C(=O)N1c1ccc(OCCCCN2CCN(CC3CC3)CC2)cc1
- IC80 at 24 h [6]: > 6000 nM
- inhibition [1]: 85.6%
- IC50 [2]: 1500 nM
- Activity (RAW264.7 [13]): Dose-dependent effect
- IC50 (RAW264.7 [13]): > 6 µM
- IC50 (RAW264.7 [12]): 3.41 µM
- inhibition at 100 µM (hERG (KCNH2)): 61.2%
- IC50 [3]: 55.3 µM
- selectivity ratio [4]: 36.9

Compound: O=C(C1CC1)N1CCN(CCCCOc2ccc(N3C(=O)S/C(=C\c4ccc(Oc5ccc(F)cc5)cc4)C3=O)cc2)CC1
- inhibition [1]: 21.2%
